# In ChEMBL document CHEMBL1275285, “Synthesis, antimicrobial and anti-inflammatory activities of novel 5-(1-adamantyl)-1,3,4-thiadiazole derivatives” (2010):
# Active and inactive are the calls of the source. No cut-off for these calls is given here.
# Tests used:
# Format in all cases: functional
# Staphylococcus aureus [1] = experiment: Antimicrobial activity against Staphylococcus aureus IFO 3060 at 100 ug/8 mm disk after 24 hrs by agar disk diffusion method
# Method in brief: (§1)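 Agar disc diffusion on Mueller-Hinton agar. Sterile 8 mm filter-paper discs were moistened with the agent dissolved in DMSO and placed on plates already inoculated with the organism. Plates were incubated at 37 °C, and growth-inhibition zone diameters were measured after 24 h.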
# Bacillus subtilis [2] = experiment: Antimicrobial activity against Bacillus subtilis IFO 3007 at 100 ug/8 mm disk after 24 hrs by agar disk diffusion method; method in brief: as §1
# Micrococcus luteus [3] = experiment: Antimicrobial activity against Micrococcus luteus IFO 3232 at 100 ug/8 mm disk after 24 hrs by agar disk diffusion method; method in brief: as §1
# Escherichia coli [4] = experiment: Antimicrobial activity against Escherichia coli IFO 3301 at 100 ug/8 mm disk after 24 hrs by agar disk diffusion method; method in brief: as §1
# Pseudomonas aeruginosa [5] = experiment: Antimicrobial activity against Pseudomonas aeruginosa IFO 3448 at 100 ug/8 mm disk after 24 hrs by agar disk diffusion method; method in brief: as §1
# Staphylococcus aureus [6] = experiment: Antimicrobial activity against Staphylococcus aureus IFO 3060 after 24 hrs
# Method in brief: (§2)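 MIC by two-fold serial dilution in wells, inoculated with microbial suspensions at 10^6 CFU/mL. Incubation was at 36 °C for 24 h (bacteria) or 48 h (C. albicans). MIC was the lowest concentration fully inhibiting visible growth, read by unaided eye.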
# Bacillus subtilis [7] = experiment: Antimicrobial activity against Bacillus subtilis IFO 3007 after 24 hrs
# Method in brief: (§3)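 MIC by two-fold serial dilution in wells inoculated with 10^6 CFU/mL of each organism; incubated at 36 °C for 24 h (bacteria); MIC taken as lowest concentration giving no visible growth by unaided eye.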
# Micrococcus luteus [8] = experiment: Antimicrobial activity against Micrococcus luteus IFO 3232 after 24 hrs; method in brief: as §2
# Pseudomonas aeruginosa [9] = experiment: Antimicrobial activity against Pseudomonas aeruginosa IFO 3448 after 24 hrs; method in brief: as §3
# Staphylococcus aureus [10] = experiment: Antimicrobial activity against Staphylococcus aureus IFO 3060 at 200 ug/8 mm disk after 24 hrs by agar disk diffusion method
# Method in brief: (§4)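 Agar disc diffusion on Mueller-Hinton agar: 8 mm filter paper discs moistened with compound in DMSO (200 per disc) placed on plates pre-inoculated with each organism; incubated at 37 °C; growth inhibition zone diameter read after 24 h for bacteria, 48 h for C. albicans.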
# Bacillus subtilis [11] = experiment: Antimicrobial activity against Bacillus subtilis IFO 3007 at 200 ug/8 mm disk after 24 hrs by agar disk diffusion method; method in brief: as §4
# Micrococcus luteus [12] = experiment: Antimicrobial activity against Micrococcus luteus IFO 3232 at 200 ug/8 mm disk after 24 hrs by agar disk diffusion method; method in brief: as §4
# Escherichia coli [13] = experiment: Antimicrobial activity against Escherichia coli IFO 3301 at 200 ug/8 mm disk after 24 hrs by agar disk diffusion method; method in brief: as §4
# Pseudomonas aeruginosa [14] = experiment: Antimicrobial activity against Pseudomonas aeruginosa IFO 3448 at 200 ug/8 mm disk after 24 hrs by agar disk diffusion method; method in brief: as §4
# Candida albicans [15] = experiment: Antimicrobial activity against Candida albicans IFO 0583 at 200 ug/8 mm disk after 48 hrs by agar disk diffusion method; method in brief: as §4
# Rattus norvegicus [16] = experiment: Antiinflammatory activity in Sprague-Dawley rat assessed as inhibition of carrageenan-induced paw edema at 20 mg/kg, ip administered 1 hrs before carrageenan challenge relative to untreated control; settings: route intraperitoneal
# Rattus norvegicus [17] = experiment: Antiinflammatory activity in Sprague-Dawley rat assessed as inhibition of carrageenan-induced paw edema at 40 mg/kg, ip administered 1 hrs before carrageenan challenge relative to untreated control; settings: route intraperitoneal
# Candida albicans [18] = experiment: Antimicrobial activity against Candida albicans IFO 0583 at 100 ug/8 mm disk after 48 hrs by agar disk diffusion method
# Method in brief: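 Reference antifungal applied at 100 per 8 mm disc on Mueller-Hinton agar pre-inoculated with C. albicans; 37 °C incubation; inhibition zone diameter measured at 48 h.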
# Candida albicans [19] = experiment: Antimicrobial activity against Candida albicans IFO 0583 after 48 hrs; settings: IFO 0583, 48 h; method in brief: as §2
# Escherichia coli [20] = experiment: Antimicrobial activity against Escherichia coli IFO 3301 after 24 hrs; settings: IFO 3301, 24 h; method in brief: as §3
# Rattus norvegicus [21] = experiment: Antiinflammatory activity in Sprague-Dawley rat assessed as inhibition of carrageenan-induced paw edema at 5 mg/kg, ip administered 1 hrs before carrageenan challenge relative to untreated control; settings: route intraperitoneal
compound,measurement,setting,value
GENTAMICIN,GI,Staphylococcus aureus [1],26 mM
same,GI,Bacillus subtilis [2],25 mM
same,GI,Micrococcus luteus [3],18 mM
same,GI,Escherichia coli [4],20 mM
same,GI,Pseudomonas aeruginosa [5],19 mM
same,MIC,Staphylococcus aureus [6],2 µg/mL
same,MIC,Bacillus subtilis [7],2 µg/mL
same,MIC,Micrococcus luteus [8],2 µg/mL
same,MIC,Pseudomonas aeruginosa [9],1 µg/mL
O=C(O)Cn1nc(C23CC4CC(CC(C4)C2)C3)sc1=S,GI,Staphylococcus aureus [10],18 mm
same,GI,Bacillus subtilis [11],22 mm
same,GI,Micrococcus luteus [12],16 mm
same,growth inhibition (GI),Escherichia coli [13],inactive
same,growth inhibition (GI),Pseudomonas aeruginosa [14],inactive
same,GI,Candida albicans [15],17 mm
same,MIC,"Bacillus subtilis [7]; IFO 3007, 24 h",2 µg/mL
same,inhibition in vivo at 20 mg/kg,Rattus norvegicus [16],29.5%
same,inhibition in vivo at 40 mg/kg,Rattus norvegicus [17],32.7%
S=c1sc(C23CC4CC(CC(C4)C2)C3)nn1CN1CCN(c2ccccc2)CC1,growth inhibition (GI),Staphylococcus aureus [10],inactive
same,GI,Bacillus subtilis [11],14 mm
same,growth inhibition (GI),Micrococcus luteus [12],inactive
same,growth inhibition (GI),Escherichia coli [13],inactive
same,growth inhibition (GI),Pseudomonas aeruginosa [14],inactive
same,growth inhibition (GI),Candida albicans [15],inactive
S=c1sc(C23CC4CC(CC(C4)C2)C3)nn1Cc1ccc(Cl)cc1,growth inhibition (GI),Staphylococcus aureus [10],inactive
same,growth inhibition (GI),Bacillus subtilis [11],inactive
same,growth inhibition (GI),Micrococcus luteus [12],inactive
same,growth inhibition (GI),Escherichia coli [13],inactive
same,growth inhibition (GI),Pseudomonas aeruginosa [14],inactive
same,growth inhibition (GI),Candida albicans [15],inactive
CC(C(=O)O)n1nc(C23CC4CC(CC(C4)C2)C3)sc1=S (racemic),GI,Staphylococcus aureus [10],18 mm
same,GI,Bacillus subtilis [11],20 mm
same,GI,Micrococcus luteus [12],13 mm
same,growth inhibition (GI),Escherichia coli [13],inactive
same,growth inhibition (GI),Pseudomonas aeruginosa [14],inactive
same,growth inhibition (GI),Candida albicans [15],inactive
same,MIC,"Bacillus subtilis [7]; IFO 3007, 24 h",4 µg/mL
same,inhibition in vivo at 20 mg/kg,Rattus norvegicus [16],50.6%
same,inhibition in vivo at 40 mg/kg,Rattus norvegicus [17],65.2%
O=[N+]([O-])c1ccc(Cn2nc(C34CC5CC(CC(C5)C3)C4)sc2=S)cc1,growth inhibition (GI),Staphylococcus aureus [10],inactive
same,growth inhibition (GI),Bacillus subtilis [11],inactive
same,growth inhibition (GI),Micrococcus luteus [12],inactive
same,growth inhibition (GI),Escherichia coli [13],inactive
same,growth inhibition (GI),Pseudomonas aeruginosa [14],inactive
same,growth inhibition (GI),Candida albicans [15],inactive
Clc1ccccc1C(c1ccccc1)(c1ccccc1)n1ccnc1 [CLOTRIMAZOLE],GI,Candida albicans [18],21 mm
same,MIC,Candida albicans [19],2 µg/mL
S=C(Nc1ccc(Cl)cc1)Nc1nnc(C23CC4CC(CC(C4)C2)C3)s1,GI,Staphylococcus aureus [10],15 mm
same,GI,Bacillus subtilis [11],20 mm
same,GI,Micrococcus luteus [12],12 mm
same,growth inhibition (GI),Escherichia coli [13],inactive
same,growth inhibition (GI),Pseudomonas aeruginosa [14],inactive
same,growth inhibition (GI),Candida albicans [15],inactive
same,MIC,"Bacillus subtilis [7]; IFO 3007, 24 h",2 µg/mL
Fc1ccc(NC(=S)Nc2nnc(C34CC5CC(CC(C5)C3)C4)s2)cc1,GI,Staphylococcus aureus [10],14 mm
same,GI,Bacillus subtilis [11],19 mm
same,GI,Micrococcus luteus [12],11 mm
same,growth inhibition (GI),Escherichia coli [13],inactive
same,growth inhibition (GI),Pseudomonas aeruginosa [14],inactive
same,growth inhibition (GI),Candida albicans [15],inactive
same,MIC,"Bacillus subtilis [7]; IFO 3007, 24 h",4 µg/mL
O=c1[nH]nc(C23CC4CC(CC(C4)C2)C3)s1,growth inhibition (GI),Staphylococcus aureus [10],inactive
same,growth inhibition (GI),Bacillus subtilis [11],inactive
same,growth inhibition (GI),Micrococcus luteus [12],inactive
same,growth inhibition (GI),Escherichia coli [13],inactive
same,growth inhibition (GI),Pseudomonas aeruginosa [14],inactive
same,growth inhibition (GI),Candida albicans [15],inactive
O=C(O)CCn1nc(C23CC4CC(CC(C4)C2)C3)sc1=S,GI,Staphylococcus aureus [10],11 mm
same,GI,Bacillus subtilis [11],13 mm
same,growth inhibition (GI),Micrococcus luteus [12],inactive
same,growth inhibition (GI),Escherichia coli [13],inactive
same,growth inhibition (GI),Pseudomonas aeruginosa [14],inactive
same,GI,Candida albicans [15],11 mm
same,inhibition in vivo at 20 mg/kg,Rattus norvegicus [16],7.47%
same,inhibition in vivo at 40 mg/kg,Rattus norvegicus [17],36.8%
S=c1[nH]nc(C23CC4CC(CC(C4)C2)C3)s1,GI,Staphylococcus aureus [10],13 mm
same,GI,Bacillus subtilis [11],13 mm
same,growth inhibition (GI),Micrococcus luteus [12],inactive
same,GI,Escherichia coli [13],27 mm
same,GI,Pseudomonas aeruginosa [14],20 mm
same,growth inhibition (GI),Candida albicans [15],inactive
same,MIC,Escherichia coli [20],0.5 µg/mL
same,MIC,"Pseudomonas aeruginosa [9]; IFO 3448, 24 h",2 µg/mL
CCN1CCN(Cn2nc(C34CC5CC(CC(C5)C3)C4)sc2=S)CC1,GI,Staphylococcus aureus [10],12 mm
same,GI,Bacillus subtilis [11],13 mm
same,growth inhibition (GI),Micrococcus luteus [12],inactive
same,growth inhibition (GI),Escherichia coli [13],inactive
same,growth inhibition (GI),Pseudomonas aeruginosa [14],inactive
same,growth inhibition (GI),Candida albicans [15],inactive
same,inhibition in vivo at 20 mg/kg,Rattus norvegicus [16],11.3%
same,inhibition in vivo at 40 mg/kg,Rattus norvegicus [17],10.6%
Fc1ccc(Cn2nc(C34CC5CC(CC(C5)C3)C4)sc2=S)cc1,growth inhibition (GI),Staphylococcus aureus [10],inactive
same,growth inhibition (GI),Bacillus subtilis [11],inactive
same,growth inhibition (GI),Micrococcus luteus [12],inactive
same,growth inhibition (GI),Escherichia coli [13],inactive
same,growth inhibition (GI),Pseudomonas aeruginosa [14],inactive
same,GI,Candida albicans [15],14 mm
S=C(Nc1ccccc1)Nc1nnc(C23CC4CC(CC(C4)C2)C3)s1,GI,Staphylococcus aureus [10],13 mm
same,GI,Bacillus subtilis [11],14 mm
same,GI,Micrococcus luteus [12],15 mm
same,growth inhibition (GI),Escherichia coli [13],inactive
same,growth inhibition (GI),Pseudomonas aeruginosa [14],inactive
same,growth inhibition (GI),Candida albicans [15],inactive
CC1(C)S[C@@H]2[C@H](NC(=O)[C@H](N)c3ccccc3)C(=O)N2[C@H]1C(=O)O [AMPICILLIN],GI,Staphylococcus aureus [1],23 mm
same,GI,Bacillus subtilis [2],21 mm
same,GI,Micrococcus luteus [3],19 mm
same,GI,Escherichia coli [4],17 mm
same,GI,Pseudomonas aeruginosa [5],17 mm
same,MIC,"Bacillus subtilis [7]; IFO 3007, 24 h",0.5 µg/mL
same,MIC,"Micrococcus luteus [8]; IFO 3232, 24 h",2 µg/mL
same,MIC,"Pseudomonas aeruginosa [9]; IFO 3448, 24 h",2 µg/mL
S=c1sc(C23CC4CC(CC(C4)C2)C3)nn1Cc1ccccc1,growth inhibition (GI),Staphylococcus aureus [10],inactive
same,growth inhibition (GI),Bacillus subtilis [11],inactive
same,growth inhibition (GI),Micrococcus luteus [12],inactive
same,growth inhibition (GI),Escherichia coli [13],inactive
same,growth inhibition (GI),Pseudomonas aeruginosa [14],inactive
same,growth inhibition (GI),Candida albicans [15],inactive
same,inhibition in vivo at 20 mg/kg,Rattus norvegicus [16],1.12%
same,inhibition in vivo at 40 mg/kg,Rattus norvegicus [17],0.92%
CN1CCN(Cn2nc(C34CC5CC(CC(C5)C3)C4)sc2=S)CC1,GI,Staphylococcus aureus [10],13 mm
same,GI,Bacillus subtilis [11],14 mm
same,GI,Micrococcus luteus [12],14 mm
same,growth inhibition (GI),Escherichia coli [13],inactive
same,growth inhibition (GI),Pseudomonas aeruginosa [14],inactive
same,growth inhibition (GI),Candida albicans [15],inactive
COc1ccc2c(c1)c(CC(=O)O)c(C)n2C(=O)c1ccc(Cl)cc1 [INDOMETHACIN],inhibition in vivo at 5 mg/kg,Rattus norvegicus [21],52.8%
